From ChEMBL document CHEMBL4390639, “Design, Synthesis, and Biological Evaluation of Novel Allosteric Protein Disulfide Isomerase Inhibitors” (J Med Chem, 2019)

Key:
[1] = biological target: Protein disulfide-isomerase (Homo sapiens, UniProt P07237); assay: Binding affinity to recombinant human N-terminal His-tagged PDI expressed in Escherichia coli BL21 (DE3) pLysS by ROX dye based thermal shift assay
How it was run: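 Thermal shift conditions: PDI (0.5 mg/mL, 50 mM Tris, pH 7.0) with ROX dye, heated 25–99 °C at 1 °C/min. […] Kd was fitted from melting-temperature change versus vehicle.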

U-87 MG [2] = assay: Up regulation of HMOX1 gene expression in human U87MG cells at 10 uM incubated for 4 hrs followed by bromouridine addition during last 30 mins of incubation by TRIzol-reagent based Bru-Seq analysis relative to control; assay type: functional, U-87MG ATCC
How it was run: (§1)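 U87MG cells exposed to compound or DMSO vehicle for 4 h, with 2 mM bromouridine added for the final 30 min. Total RNA isolated with TRIzol; Bru-labelled nascent RNA captured on anti-BrdU antibody-conjugated magnetic beads and sequenced. Transcript abundance expressed as RPKM relative to DMSO. Experiment performed once.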

U-87 MG [3] = assay: Up regulation of NR4A1 gene expression in human U87MG cells at 10 uM incubated for 4 hrs followed by bromouridine addition during last 30 mins of incubation by TRIzol-reagent based Bru-Seq analysis relative to control; assay type: functional, U-87MG ATCC; how it was run: as §1
U-87 MG [4] = assay: Up regulation of SLC7A5 gene expression in human U87MG cells at 10 uM incubated for 4 hrs followed by bromouridine addition during last 30 mins of incubation by TRIzol-reagent based Bru-Seq analysis relative to control; assay type: functional, U-87MG ATCC
How it was run: (§2)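 U87MG cells treated 4 h with test compound (10 or 16 μM, as per line) or DMSO; 2 mM bromouridine added for final 30 min. Total RNA isolated with TRIzol, Bru-labelled nascent RNA captured with anti-BrdU antibody magnetic beads and sequenced; transcript abundance (RPKM) compared with DMSO control. Single experiment.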

U-87 MG [5] = assay: Down regulation of BBS10 gene expression in human U87MG cells at 10 uM incubated for 4 hrs followed by bromouridine addition during last 30 mins of incubation by TRIzol-reagent based Bru-Seq analysis relative to control; assay type: functional, U-87MG ATCC
U-87 MG [6] = assay: Up regulation of PSAT1 gene expression in human U87MG cells at 10 uM incubated for 4 hrs followed by bromouridine addition during last 30 mins of incubation by TRIzol-reagent based Bru-Seq analysis relative to control; assay type: functional, U-87MG ATCC; how it was run: as §1
U-87 MG [7] = assay: Up regulation of TRIB3 gene expression in human U87MG cells at 10 uM incubated for 4 hrs followed by bromouridine addition during last 30 mins of incubation by TRIzol-reagent based Bru-Seq analysis relative to control; assay type: functional, U-87MG ATCC; how it was run: as §2
U-87 MG [8] = assay: Down regulation of ANKRD36B gene expression in human U87MG cells at 10 uM incubated for 4 hrs followed by bromouridine addition during last 30 mins of incubation by TRIzol-reagent based Bru-Seq analysis relative to control; assay type: functional, U-87MG ATCC
U-87 MG [9] = assay: Up regulation of MMP1 gene expression in human U87MG cells at 10 uM incubated for 4 hrs followed by bromouridine addition during last 30 mins of incubation by TRIzol-reagent based Bru-Seq analysis relative to control; assay type: functional, U-87MG ATCC; how it was run: as §1
U-87 MG [10] = assay: Down regulation of LRRC63 gene expression in human U87MG cells at 10 uM incubated for 4 hrs followed by bromouridine addition during last 30 mins of incubation by TRIzol-reagent based Bru-Seq analysis relative to control; assay type: functional, U-87MG ATCC
U-87 MG [11] = assay: Up regulation of GCNT3 gene expression in human U87MG cells at 10 uM incubated for 4 hrs followed by bromouridine addition during last 30 mins of incubation by TRIzol-reagent based Bru-Seq analysis relative to control; assay type: functional, U-87MG ATCC; how it was run: as §1
U-87 MG [12] = assay: Up regulation of HSPA4L gene expression in human U87MG cells at 10 uM incubated for 4 hrs followed by bromouridine addition during last 30 mins of incubation by TRIzol-reagent based Bru-Seq analysis relative to control; assay type: functional, U-87MG ATCC; how it was run: as §1
U-87 MG [13] = assay: Up regulation of AC087672.3 gene expression in human U87MG cells at 16 uM incubated for 4 hrs followed by bromouridine addition during last 30 mins of incubation by TRIzol-reagent based Bru-Seq analysis relative to control; assay type: functional, U-87MG ATCC; how it was run: as §1
U-87 MG [14] = assay: Up regulation of AC005324.3 gene expression in human U87MG cells at 16 uM incubated for 4 hrs followed by bromouridine addition during last 30 mins of incubation by TRIzol-reagent based Bru-Seq analysis relative to control; assay type: functional, U-87MG ATCC; how it was run: as §1
U-87 MG [15] = assay: Down regulation of LRRN3 gene expression in human U87MG cells at 16 uM incubated for 4 hrs followed by bromouridine addition during last 30 mins of incubation by TRIzol-reagent based Bru-Seq analysis relative to control; assay type: functional, U-87MG ATCC; how it was run: as §1
U-87 MG [16] = assay: Up regulation of NMRAL2P gene expression in human U87MG cells at 16 uM incubated for 4 hrs followed by bromouridine addition during last 30 mins of incubation by TRIzol-reagent based Bru-Seq analysis relative to control; assay type: functional, U-87MG ATCC; how it was run: as §1
U-87 MG [17] = assay: Up regulation of OSGIN1 gene expression in human U87MG cells at 16 uM incubated for 4 hrs followed by bromouridine addition during last 30 mins of incubation by TRIzol-reagent based Bru-Seq analysis relative to control; assay type: functional, U-87MG ATCC; how it was run: as §1
U-87 MG [18] = assay: Down regulation of LIF gene expression in human U87MG cells at 16 uM incubated for 4 hrs followed by bromouridine addition during last 30 mins of incubation by TRIzol-reagent based Bru-Seq analysis relative to control; assay type: functional, U-87MG ATCC
U-87 MG [19] = assay: Down regulation of HIST1H4B gene expression in human U87MG cells at 16 uM incubated for 4 hrs followed by bromouridine addition during last 30 mins of incubation by TRIzol-reagent based Bru-Seq analysis relative to control; assay type: functional, U-87MG ATCC
U-87 MG [20] = assay: Down regulation of KIAA0040 gene expression in human U87MG cells at 16 uM incubated for 4 hrs followed by bromouridine addition during last 30 mins of incubation by TRIzol-reagent based Bru-Seq analysis relative to control; assay type: functional, U-87MG ATCC
U-87 MG [21] = assay: Down regulation of AC007848.1 gene expression in human U87MG cells at 16 uM incubated for 4 hrs followed by bromouridine addition during last 30 mins of incubation by TRIzol-reagent based Bru-Seq analysis relative to control; assay type: functional, U-87MG ATCC
U-87 MG [22] = assay: Up regulation of HSPH1 gene expression in human U87MG cells at 16 uM incubated for 4 hrs followed by bromouridine addition during last 30 mins of incubation by TRIzol-reagent based Bru-Seq analysis relative to control; assay type: functional, U-87MG ATCC; how it was run: as §1
U-87 MG [23] = assay: Down regulation of AC022601.1 gene expression in human U87MG cells at 16 uM incubated for 4 hrs followed by bromouridine addition during last 30 mins of incubation by TRIzol-reagent based Bru-Seq analysis relative to control; assay type: functional, U-87MG ATCC
U-87 MG [24] = assay: Down regulation of RAET1E gene expression in human U87MG cells at 16 uM incubated for 4 hrs followed by bromouridine addition during last 30 mins of incubation by TRIzol-reagent based Bru-Seq analysis relative to control; assay type: functional, U-87MG ATCC; how it was run: as §1

Sequence of Protein disulfide-isomerase (P07237 whole entry): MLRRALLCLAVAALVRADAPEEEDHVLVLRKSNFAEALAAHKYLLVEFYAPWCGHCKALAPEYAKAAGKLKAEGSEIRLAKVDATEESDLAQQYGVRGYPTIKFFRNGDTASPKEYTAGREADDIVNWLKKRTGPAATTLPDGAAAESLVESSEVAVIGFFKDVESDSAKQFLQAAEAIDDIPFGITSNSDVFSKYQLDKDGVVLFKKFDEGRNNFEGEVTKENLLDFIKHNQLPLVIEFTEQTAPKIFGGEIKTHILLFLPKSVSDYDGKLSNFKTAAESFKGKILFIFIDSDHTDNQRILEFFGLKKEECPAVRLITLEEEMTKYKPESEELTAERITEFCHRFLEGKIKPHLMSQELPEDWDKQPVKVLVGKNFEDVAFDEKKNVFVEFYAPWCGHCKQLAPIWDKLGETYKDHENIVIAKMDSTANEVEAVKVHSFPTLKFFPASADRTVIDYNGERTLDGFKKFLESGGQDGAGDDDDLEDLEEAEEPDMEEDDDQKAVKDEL

N#Cc1cccc(/C=C/C(=O)c2ccc(O)cc2)c1
Kd [1]: 9.8 µM

CCCCCN(CCCCC)S(=O)(=O)c1ccc(C(=O)/C=C/c2cccc(C#N)c2)cc1
fold change (FC) (U-87 MG [2]): 27.6 | fold change (FC) (U-87 MG [3]): 18.9 | fold change (FC) (U-87 MG [4]): 16.8 | fold change (FC) (U-87 MG [5]): 2.3 | fold change (FC) (U-87 MG [6]): 11.7 | fold change (FC) (U-87 MG [7]): 34.1 | fold change (FC) (U-87 MG [8]): 2.8 | fold change (FC) (U-87 MG [9]): 32.1 | fold change (FC) (U-87 MG [10]): 2.5 | fold change (FC) (U-87 MG [11]): 10 | fold change (FC) (U-87 MG [12]): 8.6

COC(=O)c1cccc(/C=C/C(=O)c2cccc(O)c2)c1
fold change (FC) (U-87 MG [13]): 3.8 | fold change (FC) (U-87 MG [14]): 5.3 | fold change (FC) (U-87 MG [15]): 3.6 | fold change (FC) (U-87 MG [16]): 15 | log2FC (U-87 MG [16]): 4.1 | fold change (FC) (U-87 MG [17]): 5.4 | fold change (FC) (U-87 MG [18]): 2.7 | fold change (FC) (U-87 MG [19]): 2.7 | fold change (FC) (U-87 MG [20]): 2.6 | fold change (FC) (U-87 MG [21]): 2.9 | fold change (FC) (U-87 MG [22]): 5 | fold change (FC) (U-87 MG [23]): 2.7 | fold change (FC) (U-87 MG [24]): 3.4
